Experimental data reported in ChEMBL document CHEMBL4425169 (ACS Med Chem Lett, 2016).
Activity calls are given as the source filed them. The calls are words filed in the database; no cut-off is given here.

Columns and labels:
[1] = target: T1, Voltage-gated inwardly rectifying potassium channel KCNH2 (Homo sapiens, UniProt Q12809); experiment: Displacement of [35S]MK-499 from human ERG
[2] = Clearance in rat at 1 mg/kg, iv or 2 mg/kg, po; format: ADME, organism-based; conditions: in vivo
In short: (§1)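 Rats dosed once at 1 mg/kg IV and, separately, 2 mg/kg PO, with n = 3. Derived parameters were plasma clearance, Vdss, dose-normalized oral AUC (μM·h·kg/mg), half-life, and oral bioavailability (F%).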

Cytochrome P450 2D6 = Cytochrome P450 2D6 (Homo sapiens, UniProt P10635); experiment: Reversible inhibition of human CYP2D6; format: ADME
Chain of Cytochrome P450 2D6 (P10635 whole entry): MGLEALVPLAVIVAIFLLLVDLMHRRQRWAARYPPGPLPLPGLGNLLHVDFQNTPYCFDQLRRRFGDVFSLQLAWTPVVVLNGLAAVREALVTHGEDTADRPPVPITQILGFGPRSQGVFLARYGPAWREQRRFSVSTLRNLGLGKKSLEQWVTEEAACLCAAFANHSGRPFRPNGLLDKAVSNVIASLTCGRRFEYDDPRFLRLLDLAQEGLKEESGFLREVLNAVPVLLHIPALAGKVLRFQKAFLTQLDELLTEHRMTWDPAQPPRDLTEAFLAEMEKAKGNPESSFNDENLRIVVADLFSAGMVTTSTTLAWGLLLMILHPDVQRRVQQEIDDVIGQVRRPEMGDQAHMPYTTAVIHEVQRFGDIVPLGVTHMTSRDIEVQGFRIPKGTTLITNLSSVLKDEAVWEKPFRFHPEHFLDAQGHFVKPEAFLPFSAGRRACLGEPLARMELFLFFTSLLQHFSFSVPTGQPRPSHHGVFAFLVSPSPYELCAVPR

[3] = Cardiotoxicity in vagotomized cardiovascular dog model assessed as effect on QRS complex at plasma concentration <= 11.6 uM at 1 to 7 mg/kg, iv administered during three sequential 30 min periods; format: toxicity, organism-based, Canis lupus familiaris; conditions: in vivo, 0.5 h
In short: (§2)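 Anesthetized, vagotomized dogs received IV infusions over sequential periods at 1, 2 and 7 mg/kg (10 mg/kg cumulative). Heart rate, mean arterial pressure and ECG intervals (PR, QRS, QT/QTc) were recorded predose and during each infusion period. Plasma concentrations were measured.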

Cytochrome P450 3A4 = Cytochrome P450 3A4 (Homo sapiens, UniProt P08684); experiment: Time dependent inhibition of human CYP3A4 at 10 to 50 uM; format: ADME
Chain of Cytochrome P450 3A4 (P08684 whole entry): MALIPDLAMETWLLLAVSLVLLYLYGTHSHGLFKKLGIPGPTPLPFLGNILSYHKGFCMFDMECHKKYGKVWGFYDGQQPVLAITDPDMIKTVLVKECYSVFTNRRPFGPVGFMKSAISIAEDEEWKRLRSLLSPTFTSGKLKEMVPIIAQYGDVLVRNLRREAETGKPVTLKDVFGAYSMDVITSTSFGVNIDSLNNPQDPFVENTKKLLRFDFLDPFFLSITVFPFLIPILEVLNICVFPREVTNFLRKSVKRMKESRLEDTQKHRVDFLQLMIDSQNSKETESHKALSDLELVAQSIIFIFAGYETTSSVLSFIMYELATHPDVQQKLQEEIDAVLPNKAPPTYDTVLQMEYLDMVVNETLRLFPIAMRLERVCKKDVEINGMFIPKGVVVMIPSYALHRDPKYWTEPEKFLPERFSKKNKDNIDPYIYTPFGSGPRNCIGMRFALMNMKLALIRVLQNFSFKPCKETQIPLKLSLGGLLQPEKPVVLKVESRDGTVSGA

[4] = Drug metabolism in human hepatocytes assessed as oxidation at 1 uM measured at 120 mins; format: ADME, cell-based, Hepatocyte; conditions: read-out: Drug metabolism
[5] = Clearance in rhesus monkey at 1 mg/kg, iv or 2 mg/kg, po; format: ADME, organism-based, Macaca mulatta; conditions: in vivo
[6] = target: T2, Sodium-dependent serotonin transporter (Homo sapiens, UniProt P31645); experiment: Inhibition of human SERT
T2 sequence (P31645 whole entry): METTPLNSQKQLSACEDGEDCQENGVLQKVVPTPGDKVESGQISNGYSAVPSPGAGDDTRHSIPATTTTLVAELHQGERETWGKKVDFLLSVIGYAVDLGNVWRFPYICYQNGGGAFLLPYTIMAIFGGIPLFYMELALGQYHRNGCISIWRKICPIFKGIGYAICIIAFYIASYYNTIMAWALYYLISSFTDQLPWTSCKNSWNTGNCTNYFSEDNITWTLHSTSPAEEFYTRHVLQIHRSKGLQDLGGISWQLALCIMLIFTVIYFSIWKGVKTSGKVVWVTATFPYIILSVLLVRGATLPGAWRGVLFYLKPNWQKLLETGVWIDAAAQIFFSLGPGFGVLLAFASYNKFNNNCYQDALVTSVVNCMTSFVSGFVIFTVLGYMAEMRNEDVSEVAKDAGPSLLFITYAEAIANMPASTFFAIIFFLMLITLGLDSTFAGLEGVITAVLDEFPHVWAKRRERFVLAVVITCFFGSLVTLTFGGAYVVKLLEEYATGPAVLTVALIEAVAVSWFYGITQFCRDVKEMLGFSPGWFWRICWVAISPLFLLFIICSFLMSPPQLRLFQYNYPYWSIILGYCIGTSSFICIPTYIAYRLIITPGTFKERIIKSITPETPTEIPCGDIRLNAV

Rattus norvegicus [7] = experiment: Antihypertensive activity in spontaneously hypertensive rat assessed as reduction in systolic blood pressure administered via oral gavage once daily for 4 days measured on day 4 by telemetry; format: functional, organism-based
[8] = Half life in rhesus monkey at 1 mg/kg, iv or 2 mg/kg, po; format: ADME, organism-based, Macaca mulatta; conditions: in vivo
Rattus norvegicus [9] = experiment: Natriuretic activity in Sprague-Dawley rat at 0.3 mg/kg via oral gavage administered 30 mins prior to void induction by loading saline measured upto 4 hrs relative to vehicle treated control; format: functional
In short: (§3)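 Acute rat diuresis model in male-unspecified Sprague-Dawley rats, single oral dose, urine collected over 4 h. Urine volume, sodium excretion and potassium excretion expressed as fold increase over vehicle-treated controls; n = 5 per group; significance tested against vehicle.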

[10] = target: T2, Sodium-dependent serotonin transporter; experiment: Inhibition of [3H]-serotonin uptake at human SERT transfected in HEK293 cells; format: cell-based
[11] = Dose normalized AUC in rat at 2 mg/kg, po; format: ADME, organism-based; conditions: in vivo; in short: as §1
[12] = Volume of distribution at steady state in dog at 1 mg/kg, iv or 2 mg/kg, po; format: ADME, organism-based, Canis lupus familiaris; conditions: in vivo, read-out: Vdss
Rattus norvegicus [13] = experiment: Kaliuretic activity in Sprague-Dawley rat at 3 mg/kg via oral gavage administered 30 mins prior to void induction by loading saline measured upto 4 hrs relative to vehicle treated control; format: functional; in short: as §3
[14] = Drug metabolism in bile duct cannulated rat assessed as lactone hydrolysis; format: ADME
[15] = Drug metabolism in dog hepatocytes assessed as glucuronidation at 1 uM measured at 120 mins; format: ADME, cell-based, Canis lupus familiaris, Hepatocyte; conditions: read-out: Drug metabolism
[16] = Dose normalized AUC in rhesus monkey at 2 mg/kg, po; format: ADME, organism-based, Macaca mulatta; conditions: in vivo
[17] = target: T3, Inward rectifier potassium channel 4 (Homo sapiens) (UniProt P48050); experiment: Inhibition of Kir2.3 (unknown origin) upto 30 uM
T3 sequence (whole entry): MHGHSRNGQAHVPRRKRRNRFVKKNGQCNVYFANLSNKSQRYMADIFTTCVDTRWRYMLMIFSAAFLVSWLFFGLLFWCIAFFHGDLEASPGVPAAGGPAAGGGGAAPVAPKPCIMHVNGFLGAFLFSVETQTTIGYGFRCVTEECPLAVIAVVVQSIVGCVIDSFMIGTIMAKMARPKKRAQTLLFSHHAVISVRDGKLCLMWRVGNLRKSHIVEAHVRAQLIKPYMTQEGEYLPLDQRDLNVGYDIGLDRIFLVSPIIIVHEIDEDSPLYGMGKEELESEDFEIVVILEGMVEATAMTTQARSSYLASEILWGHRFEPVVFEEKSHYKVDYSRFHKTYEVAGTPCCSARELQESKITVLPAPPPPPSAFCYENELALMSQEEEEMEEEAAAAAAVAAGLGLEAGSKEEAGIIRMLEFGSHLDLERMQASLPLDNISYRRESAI

[18] = Half life in dog at 1 mg/kg, iv or 2 mg/kg, po; format: ADME, organism-based, Canis lupus familiaris; conditions: in vivo
[19] = Volume of distribution at steady state in rhesus monkey at 1 mg/kg, iv or 2 mg/kg, po; format: ADME, organism-based, Macaca mulatta; conditions: in vivo, read-out: Vdss
[20] = target: Sodium channel protein type 5 subunit alpha (Homo sapiens, UniProt Q14524); experiment: Inhibition of Nav1.5 (unknown origin)
[21] = Oral bioavailability in dog at 2 mg/kg; format: ADME, organism-based, Canis lupus familiaris; conditions: in vivo
[22] = target: T1, Voltage-gated inwardly rectifying potassium channel KCNH2; experiment: Inhibition of human ERG after 6 mins by electrophysiological assay
[23] = target: Somatostatin receptor type 1 (Homo sapiens, UniProt P30872); experiment: Inhibition of somatostatin receptor subtype 1 (unknown origin)
Chain of Somatostatin receptor type 1 (P30872 whole entry): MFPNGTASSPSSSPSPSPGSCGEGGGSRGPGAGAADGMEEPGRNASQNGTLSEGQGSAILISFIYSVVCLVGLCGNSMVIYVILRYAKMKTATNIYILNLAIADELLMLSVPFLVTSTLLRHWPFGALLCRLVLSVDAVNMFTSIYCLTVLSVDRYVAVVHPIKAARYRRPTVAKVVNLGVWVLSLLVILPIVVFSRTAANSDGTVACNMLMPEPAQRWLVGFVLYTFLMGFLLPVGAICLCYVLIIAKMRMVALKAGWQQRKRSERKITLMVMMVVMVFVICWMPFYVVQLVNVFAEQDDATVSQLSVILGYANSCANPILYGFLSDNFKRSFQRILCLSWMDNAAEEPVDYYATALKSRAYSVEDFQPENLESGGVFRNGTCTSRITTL

[24] = Cardiotoxicity in vagotomized cardiovascular dog model assessed as effect on QT/QTc interval at plasma concentration <= 11.6 uM at 1 to 7 mg/kg, iv administered during three sequential 30 min periods; format: toxicity, organism-based, Canis lupus familiaris; conditions: in vivo, 0.5 h; in short: as §2
[25] = Clearance in dog at 1 mg/kg, iv or 2 mg/kg, po; format: ADME, organism-based, Canis lupus familiaris; conditions: in vivo
[26] = target: T4, Inward rectifier potassium channel 13 (Homo sapiens) (UniProt O60928); experiment: Inhibition of Kir7.1 (unknown origin) upto 30 uM
T4 sequence (whole entry): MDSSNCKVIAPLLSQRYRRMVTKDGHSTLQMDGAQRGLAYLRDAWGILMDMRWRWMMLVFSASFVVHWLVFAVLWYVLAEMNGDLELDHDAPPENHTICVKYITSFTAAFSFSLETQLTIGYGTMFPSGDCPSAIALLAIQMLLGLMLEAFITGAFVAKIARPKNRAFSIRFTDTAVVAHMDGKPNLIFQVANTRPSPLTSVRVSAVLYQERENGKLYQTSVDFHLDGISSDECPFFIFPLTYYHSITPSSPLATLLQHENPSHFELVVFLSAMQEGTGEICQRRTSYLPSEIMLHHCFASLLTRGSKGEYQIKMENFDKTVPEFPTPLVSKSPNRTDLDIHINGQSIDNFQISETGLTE

Rattus norvegicus [27] = experiment: Diuretic activity in Sprague-Dawley rat at 0.3 mg/kg via oral gavage administered 30 mins prior to void induction by loading saline measured upto 4 hrs relative to vehicle treated control; format: functional; in short: as §3
[28] = Drug metabolism in dog hepatocytes assessed as lactone hydrolysis at 1 uM measured at 120 mins; format: ADME, cell-based, Canis lupus familiaris, Hepatocyte; conditions: read-out: Drug metabolism
Rattus norvegicus [29] = experiment: Kaliuretic activity in Sprague-Dawley rat at 0.3 mg/kg via oral gavage administered 30 mins prior to void induction by loading saline measured upto 4 hrs relative to vehicle treated control; format: functional; in short: as §3

T1 sequence (Q12809 whole entry): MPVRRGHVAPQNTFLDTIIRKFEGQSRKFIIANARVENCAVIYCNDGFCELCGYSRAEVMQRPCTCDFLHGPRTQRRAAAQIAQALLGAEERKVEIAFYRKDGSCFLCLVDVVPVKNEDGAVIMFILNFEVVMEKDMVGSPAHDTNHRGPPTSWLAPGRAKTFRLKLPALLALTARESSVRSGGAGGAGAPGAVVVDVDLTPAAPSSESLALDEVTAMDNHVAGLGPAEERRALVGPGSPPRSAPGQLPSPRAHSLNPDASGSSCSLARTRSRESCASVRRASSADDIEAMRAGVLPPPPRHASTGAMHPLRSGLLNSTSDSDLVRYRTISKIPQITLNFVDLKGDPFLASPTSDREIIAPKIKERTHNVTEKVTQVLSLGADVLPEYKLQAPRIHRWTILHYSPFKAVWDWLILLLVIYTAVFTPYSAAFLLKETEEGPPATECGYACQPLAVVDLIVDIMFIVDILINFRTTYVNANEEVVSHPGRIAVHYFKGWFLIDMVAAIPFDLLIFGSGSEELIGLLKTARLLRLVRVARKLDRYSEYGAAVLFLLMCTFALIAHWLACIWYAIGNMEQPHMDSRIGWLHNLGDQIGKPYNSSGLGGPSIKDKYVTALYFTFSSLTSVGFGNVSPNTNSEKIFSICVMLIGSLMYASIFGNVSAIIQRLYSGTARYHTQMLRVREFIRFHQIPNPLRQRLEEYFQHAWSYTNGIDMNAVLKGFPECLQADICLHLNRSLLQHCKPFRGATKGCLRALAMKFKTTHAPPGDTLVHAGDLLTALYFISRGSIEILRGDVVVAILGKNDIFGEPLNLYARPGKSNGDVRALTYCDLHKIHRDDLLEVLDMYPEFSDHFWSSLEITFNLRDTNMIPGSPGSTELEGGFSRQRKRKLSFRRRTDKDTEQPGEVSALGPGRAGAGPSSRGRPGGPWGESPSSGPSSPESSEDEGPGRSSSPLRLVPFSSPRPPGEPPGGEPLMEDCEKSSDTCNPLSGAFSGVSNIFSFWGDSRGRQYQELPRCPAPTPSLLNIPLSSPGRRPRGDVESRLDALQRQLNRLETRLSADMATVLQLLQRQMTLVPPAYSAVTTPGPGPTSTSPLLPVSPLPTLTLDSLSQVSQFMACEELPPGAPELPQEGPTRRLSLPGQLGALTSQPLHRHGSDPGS

Cc1c([C@@H](O)CN2CCN(C[C@H](O)c3ccc4c(c3C)COC4=O)CC2)ccc2c1COC2=O [MK-7145]
IC50 [1]: 23 µM | clearance [2]: 56 mL/min/kg | IC50 (Cytochrome P450 2D6): > 50 µM | Activity [3]: Non-Toxic | TDI (Cytochrome P450 3A4): Not Active | metabolised at 2 h, 1 µM [4]: 15 to 37% | clearance [5]: 29 mL/min/kg | IC50 [6]: 0.12 µM | Activity (Rattus norvegicus [7]): Dose-dependent effect | half-life [8]: 4 h | fold change (FC) (Rattus norvegicus [9]): 6.2 | IC50 [10]: 2.4 µM | AUC/dose [11]: 0.14 µM·kg·h/mg | Vd [12]: 7.5 L/kg | fold change (FC) (Rattus norvegicus [13]): 1.4 | Drug metabolism [14]: Metabolite_Detected | metabolised at 2 h, 1 µM [15]: < 1% | AUC/dose [16]: 0.3 µM·kg·h/mg | inhibition [17]: inactive | half-life [18]: 1.7 h | Vd [19]: 6.7 L/kg | IC50 [20]: > 30 µM | bioavailability [21]: 51% | IC50 [22]: 22 µM | IC50 [23]: 2.63 µM | Activity [24]: Non-Toxic | clearance [25]: 56 mL/min/kg | inhibition [26]: inactive | fold change (FC) (Rattus norvegicus [27]): 6.4 | metabolised at 2 h, 1 µM [28]: < 1% | fold change (FC) (Rattus norvegicus [29]): 2.1
